Legend:
[1] = Cytotoxicity against human DU145 cells after 48 hrs by SRB assay; format: functional; conditions: DU-145, 48 h
Outline: (§1)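 NCI-60 five-dose screen: compounds dissolved in DMSO/H2O, tested at five 10-fold dilutions (10^-4 to 10^-8 M) for 48 h. Growth measured by sulforhodamine B optical density at time zero and after 48 h drug or vehicle exposure. Percentage growth calculated relative to control. GI50 is the molar concentration giving 50% reduction in net cell growth versus day-0 cell numbers.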

MCF7 = experiment: Cytotoxicity against human MCF7 cells after 48 hrs by SRB assay; format: functional; conditions: MCF7, 48 h; outline: as §1
MDA-MB-231 = experiment: Cytotoxicity against human MDA-MB-231 cells after 48 hrs by SRB assay; format: functional; conditions: MDA-MB-231, 48 h; outline: as §1
[2] = Cytotoxicity against human Hs 578T cells after 48 hrs by SRB assay; format: functional; outline: as §1
[3] = Cytotoxicity against human BT549 cells after 48 hrs by SRB assay; format: functional; conditions: BT-549, 48 h; outline: as §1
T47D = experiment: Cytotoxicity against human T47D cells after 48 hrs by SRB assay; format: functional
Outline: (§2)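 NCI-60 five-dose screen. Compounds dissolved in DMSO/H2O and tested at five 10-fold dilutions (10^-4 to 10^-8 M) for 48 h. Growth read by sulforhodamine B optical density at time zero and after 48 h of exposure to compound or vehicle. Percent growth calculated against control. GI50 is the molar concentration giving 50% reduction in net cell growth relative to cell number on day 0.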

MDA-MB-468 = experiment: Cytotoxicity against human MDA-MB-468 cells after 48 hrs by SRB assay; format: functional; conditions: MDA-MB-468, 48 h; outline: as §1
Tubulin = Tubulin (Sus scrofa, UniProt P02554+P02550); experiment: Inhibition of porcine brain tubulin polymerization by spectrophotometric analysis
Outline: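 Tubulin at 4 mg/mL in cold 80 mM PIPES pH 6.9 with 2 mM MgCl2, 0.5 mM EGTA, GTP and 10% glycerol. Compound (added as 10x stock in 50% DMSO) or DMSO was preincubated 2 min at 37 °C in a prewarmed plate. Cold tubulin was then added, and polymerization at 37 °C was followed by A340 over time. Dose-response, mean ± s.d., n=3.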

CCRF-CEM = experiment: Cytotoxicity against human CCRF-CEM cells after 48 hrs by SRB assay; format: functional; outline: as §1
[4] = Cytotoxicity against human HL-60(TB) cells after 48 hrs by SRB assay; format: functional; conditions: HL-60, 48 h; outline: as §1
K562 = experiment: Cytotoxicity against human K562 cells after 48 hrs by SRB assay; format: functional; conditions: K562, 48 h; outline: as §1
[5] = Cytotoxicity against human MOLT4 cells after 48 hrs by SRB assay; format: functional; conditions: MOLT-4, 48 h; outline: as §1
[6] = Cytotoxicity against human RPMI8226 cells after 48 hrs by SRB assay; format: functional; conditions: RPMI-8226, 48 h; outline: as §1
SR = experiment: Cytotoxicity against human SR cells after 48 hrs by SRB assay; format: functional; outline: as §1
A549 = experiment: Cytotoxicity against human A549 cells after 48 hrs by SRB assay; format: functional; conditions: A549, 48 h; outline: as §1
NCI-H226 = experiment: Cytotoxicity against human NCI-H226 cells after 48 hrs by SRB assay; format: functional; conditions: NCI-H226, 48 h; outline: as §1
NCI-H23 = experiment: Cytotoxicity against human NCI-H23 cells after 48 hrs by SRB assay; format: functional; conditions: NCI-H23, 48 h; outline: as §1
NCI-H460 = experiment: Cytotoxicity against human NCI-H460 cells after 48 hrs by SRB assay; format: functional; conditions: NCI-H460, 48 h; outline: as §1
NCI-H522 = experiment: Cytotoxicity against human NCI-H522 cells after 48 hrs by SRB assay; format: functional; conditions: NCI-H522, 48 h; outline: as §1
[7] = Cytotoxicity against human COLO205 cells after 48 hrs by SRB assay; format: functional; conditions: COLO 205, 48 h; outline: as §1
[8] = Cytotoxicity against human HCC2998 cells after 48 hrs by SRB assay; format: functional; conditions: HCC 2998, 48 h; outline: as §1
[9] = Cytotoxicity against human HCT116 cells after 48 hrs by SRB assay; format: functional; conditions: HCT-116, 48 h; outline: as §1
[10] = Cytotoxicity against human HCT15 cells after 48 hrs by SRB assay; format: functional; conditions: HCT-15, 48 h; outline: as §1
HT-29 = experiment: Cytotoxicity against human HT-29 cells after 48 hrs by SRB assay; format: functional; conditions: HT-29, 48 h; outline: as §1
KM12 = experiment: Cytotoxicity against human KM12 cells after 48 hrs by SRB assay; format: functional; conditions: KM12, 48 h; outline: as §1
[11] = Cytotoxicity against human SW620 cells after 48 hrs by SRB assay; format: functional; conditions: SW-620, 48 h; outline: as §1
[12] = Cytotoxicity against human SF268 cells after 48 hrs by SRB assay; format: functional; conditions: SF-268, 48 h; outline: as §1
[13] = Cytotoxicity against human SF295 cells after 48 hrs by SRB assay; format: functional; conditions: SF-295, 48 h; outline: as §1
[14] = Cytotoxicity against human SF539 cells after 48 hrs by SRB assay; format: functional; conditions: SF-539, 48 h; outline: as §1
[15] = Cytotoxicity against human SNB19 cells after 48 hrs by SRB assay; format: functional; conditions: SNB-19, 48 h; outline: as §1
[16] = Cytotoxicity against human SNB75 cells after 48 hrs by SRB assay; format: functional; conditions: SNB-75, 48 h; outline: as §1
U-251 = experiment: Cytotoxicity against human U251 cells after 48 hrs by SRB assay; format: functional; conditions: U-251, 48 h; outline: as §2
[17] = Cytotoxicity against human LOXIMVI cells after 48 hrs by SRB assay; format: functional; conditions: LOX IMVI; outline: as §1
M14 = experiment: Cytotoxicity against human M14 cells after 48 hrs by SRB assay; format: functional; conditions: M14, 48 h; outline: as §1
MDA-MB-435 = experiment: Cytotoxicity against human MDA-MB-435 cells after 48 hrs by SRB assay; format: functional; conditions: MDA-MB-435, 48 h; outline: as §1
SK-MEL-2 = experiment: Cytotoxicity against human SK-MEL-2 cells after 48 hrs by SRB assay; format: functional; conditions: SK-MEL-2, 48 h; outline: as §1
SK-MEL-28 = experiment: Cytotoxicity against human SK-MEL-28 cells after 48 hrs by SRB assay; format: functional; conditions: SK-MEL-28, 48 h; outline: as §1
SK-MEL-5 = experiment: Cytotoxicity against human SK-MEL-5 cells after 48 hrs by SRB assay; format: functional; conditions: SK-MEL-5, 48 h; outline: as §1
[18] = Cytotoxicity against human UACC257 cells after 48 hrs by SRB assay; format: functional; conditions: UACC-257, 48 h; outline: as §2
[19] = Cytotoxicity against human UACC62 cells after 48 hrs by SRB assay; format: functional; conditions: UACC-62, 48 h; outline: as §2
[20] = Cytotoxicity against human OVCAR3 cells after 48 hrs by SRB assay; format: functional; conditions: OVCAR-3, 48 h; outline: as §1
[21] = Cytotoxicity against human OVCAR4 cells after 48 hrs by SRB assay; format: functional; conditions: OVCAR-4, 48 h; outline: as §1
[22] = Cytotoxicity against human OVCAR5 cells after 48 hrs by SRB assay; format: functional; conditions: OVCAR-5, 48 h; outline: as §1
[23] = Cytotoxicity against human OVCAR8 cells after 48 hrs by SRB assay; format: functional; conditions: OVCAR-8, 48 h; outline: as §1
[24] = Cytotoxicity against human NCI-ADR-RES cells after 48 hrs by SRB assay; format: functional; outline: as §1
[25] = Cytotoxicity against human SKOV3 cells after 48 hrs by SRB assay; format: functional; conditions: SK-OV-3, 48 h; outline: as §1
786-0 = experiment: Cytotoxicity against human 786-0 cells after 48 hrs by SRB assay; format: functional; conditions: 786-0, 48 h; outline: as §1
A498 = experiment: Cytotoxicity against human A498 cells after 48 hrs by SRB assay; format: functional; conditions: A498, 48 h; outline: as §1
ACHN = experiment: Cytotoxicity against human ACHN cells after 48 hrs by SRB assay; format: functional; outline: as §1
[26] = Cytotoxicity against human Caki1 cells after 48 hrs by SRB assay; format: functional; conditions: CAKI-1, 48 h; outline: as §1
[27] = Cytotoxicity against human RXF393 cells after 48 hrs by SRB assay; format: functional; conditions: RXF 393, 48 h; outline: as §1
SN12C = experiment: Cytotoxicity against human SN12C cells after 48 hrs by SRB assay; format: functional; outline: as §1
[28] = Cytotoxicity against human TK10 cells after 48 hrs by SRB assay; format: functional; conditions: TK-10, 48 h; outline: as §2
[29] = Cytotoxicity against human UO31 cells after 48 hrs by SRB assay; format: functional; conditions: UO-31, 48 h; outline: as §2
[30] = Cytotoxicity against human PC3 cells after 48 hrs by SRB assay; format: functional; conditions: PC-3, 48 h; outline: as §1

For `COc1cc(-c2n[nH]nc2-c2c[nH]c3ccccc23)cc(OC)c1OC`, the GI50 [1] was 90 nM, the GI50 (MCF7) was 29 nM and the GI50 (MDA-MB-231) was 89 nM. It also gave a GI50 [2] of 42 nM, a GI50 [3] of 28 nM and a GI50 (T47D) of 48 nM. For the same compound, the GI50 (MDA-MB-468) was 42 nM, the IC50 (Tubulin) was 18500 nM and the GI50 (CCRF-CEM) was 48 nM. It also gave a GI50 [4] of 46 nM, a GI50 (K562) of 53 nM and a GI50 [5] of 160 nM. For the same compound, the GI50 [6] was 90 nM, the GI50 (SR) was 90 nM and the GI50 (A549) was 90 nM. For the same compound, the GI50 (NCI-H226) was 390 nM, the GI50 (NCI-H23) was 270 nM and the GI50 (NCI-H460) was 42 nM. The GI50 (NCI-H522) was 21 nM, the GI50 [7] was 34 nM and the GI50 [8] was 440 nM. For the same compound, the GI50 [9] was 41 nM, the GI50 [10] was 35 nM and the GI50 (HT-29) was 33 nM. It also gave a GI50 (KM12) of 45 nM, a GI50 [11] of 43 nM and a GI50 [12] of 71 nM. It also gave a GI50 [13] of 32 nM, a GI50 [14] of 31 nM and a GI50 [15] of 61 nM. It also gave a GI50 [16] of 30 nM, a GI50 (U-251) of 59 nM and a GI50 [17] of 71 nM. It also gave a GI50 (M14) of 36 nM, a GI50 (MDA-MB-435) of 14 nM and a GI50 (SK-MEL-2) of 30 nM. The GI50 (SK-MEL-28) was 112 nM, the GI50 (SK-MEL-5) was 43 nM and the GI50 [18] was 13900 nM. The GI50 [19] was 43 nM, the GI50 [20] was 33 nM and the GI50 [21] was 1160 nM. The GI50 [22] was 381 nM, the GI50 [23] was 1160 nM and the GI50 [24] was 34 nM. For the same compound, the GI50 [25] was 42 nM, the GI50 (786-0) was 35 nM and the GI50 (A498) was 35 nM. For the same compound, the GI50 (ACHN) was 43 nM, the GI50 [26] was 44 nM and the GI50 [27] was 164 nM. The GI50 (SN12C) was 1390 nM, the GI50 [28] was 1390 nM and the GI50 [29] was 87 nM. The GI50 [30] was 44 nM.
